Tests used:
Assay type in all cases: functional
HCT-116 = test: Growth inhibition of human HCT116 cells at 10 uM relative to control; details: values are per cent of control
Summary of the method: (§1)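 Single-dose preliminary screen in the NCI human cancer cell line panel, run by the NIH. Percent inhibition of cell line growth was calculated by comparison with untreated samples.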

HCT-15 = test: Growth inhibition of human HCT15 cells at 10 uM relative to control; details: values are per cent of control; summary of the method: as §1
HT-29 = test: Growth inhibition of human HT-29 cells at 10 uM relative to control; details: values are per cent of control; summary of the method: as §1
KM12 = test: Growth inhibition of human KM12 cells at 10 uM relative to control; details: values are per cent of control; summary of the method: as §1
SW-620 = test: Growth inhibition of human SW620 cells at 10 uM relative to control; details: values are per cent of control
Summary of the method: (§2)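 Single-dose NCI human tumour cell line screen, run by the NIH. Percent inhibition of cell line growth was calculated by comparison with untreated samples.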

BT-549 = test: Growth inhibition of human BT549 cells at 10 uM relative to control; details: values are per cent of control; summary of the method: as §1
MCF7 = test: Growth inhibition of human MCF7 cells at 10 uM relative to control; details: values are per cent of control; summary of the method: as §1
MDA-MB-231 = test: Growth inhibition of human MDA-MB-231 cells at 10 uM relative to control; details: values are per cent of control; summary of the method: as §1
MDA-MB-435 = test: Growth inhibition of human MDA-MB-435 cells at 10 uM relative to control; details: values are per cent of control; summary of the method: as §1
MDA-MB-468 = test: Growth inhibition of human MDA-MB-468 cells at 10 uM relative to control; details: values are per cent of control; summary of the method: as §1
NCI/ADR-RES = test: Growth inhibition of human NCI/ADR-RES cells at 10 uM relative to control; details: values are per cent of control; summary of the method: as §1
T47D = test: Growth inhibition of human T47D cells at 10 uM relative to control; details: values are per cent of control; summary of the method: as §2
IGROV-1 = test: Growth inhibition of human IGROV1 cells at 10 uM relative to control; details: values are per cent of control; summary of the method: as §1
OVCAR-3 = test: Growth inhibition of human OVCAR-3 cells at 10 uM relative to control; details: values are per cent of control; summary of the method: as §1
OVCAR-4 = test: Growth inhibition of human OVCAR4 cells at 10 uM relative to control; details: values are per cent of control; summary of the method: as §1
OVCAR-5 = test: Growth inhibition of human OVCAR5 cells at 10 uM relative to control; details: values are per cent of control; summary of the method: as §1
OVCAR-8 = test: Growth inhibition of human OVCAR8 cells at 10 uM relative to control; details: values are per cent of control; summary of the method: as §1
SK-OV-3 = test: Growth inhibition of human SKOV3 cells at 10 uM relative to control; details: values are per cent of control; summary of the method: as §1
CCRF-CEM = test: Growth inhibition of human CCRF-CEM cells at 10 uM relative to control; details: values are per cent of control; summary of the method: as §1
HL-60(TB) = test: Growth inhibition of human HL-60(TB) cells at 10 uM relative to control; details: read-out: INH
Summary of the method: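 Single-dose cell line screen run by the NCI (NIH) in its human cancer cell line panel, which includes the leukemia line HL-60(TB). Percent growth inhibition was calculated by comparison with untreated samples.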

K562 = test: Growth inhibition of human K562 cells at 10 uM relative to control; details: values are per cent of control; summary of the method: as §1
MOLT-4 = test: Growth inhibition of human MOLT4 cells at 10 uM relative to control; details: values are per cent of control; summary of the method: as §1
[1] = Growth inhibition of human RPMI8266 cells at 10 uM relative to control; details: values are per cent of control; summary of the method: as §1
786-0 = test: Growth inhibition of human 786-0 cells at 10 uM relative to control; details: values are per cent of control; summary of the method: as §1
A498 = test: Growth inhibition of human A498 cells at 10 uM relative to control; details: values are per cent of control; summary of the method: as §1
ACHN = test: Growth inhibition of human ACHN cells at 10 uM relative to control; details: values are per cent of control; summary of the method: as §1
CAKI-1 = test: Growth inhibition of human Caki1 cells at 10 uM relative to control; details: values are per cent of control; summary of the method: as §1
SN12C = test: Growth inhibition of human SN12C cells at 10 uM relative to control; details: values are per cent of control; summary of the method: as §1
TK-10 = test: Growth inhibition of human TK10 cells at 10 uM relative to control; details: values are per cent of control; summary of the method: as §2
UO-31 = test: Growth inhibition of human UO31 cells at 10 uM relative to control; details: values are per cent of control; summary of the method: as §2
LOX IMVI = test: Growth inhibition of human LOXIMVI cells at 10 uM relative to control; details: values are per cent of control; summary of the method: as §1
M14 = test: Growth inhibition of human M14 cells at 10 uM relative to control; details: values are per cent of control; summary of the method: as §1

Structure (SMILES): O=C(/C=C/c1cn(CCc2ccccc2)nn1)NO
- growth, % of control at 10 µM (HCT-116): 5.49%
- growth, % of control at 10 µM (HCT-15): 75.8%
- growth, % of control at 10 µM (HT-29): 56.9%
- growth, % of control at 10 µM (KM12): 67.8%
- growth, % of control at 10 µM (SW-620): 31.1%
- growth, % of control at 10 µM (BT-549): 78%
- growth, % of control at 10 µM (MCF7): 63.7%
- growth, % of control at 10 µM (MDA-MB-231): 60.3%
- growth, % of control at 10 µM (MDA-MB-435): 21.9%
- growth, % of control at 10 µM (MDA-MB-468): 56%
- growth, % of control at 10 µM (NCI/ADR-RES): -13.7%
- growth, % of control at 10 µM (T47D): 32.8%
- growth, % of control at 10 µM (IGROV-1): 44.6%
- growth, % of control at 10 µM (OVCAR-3): 61.3%
- growth, % of control at 10 µM (OVCAR-4): 77.5%
- growth, % of control at 10 µM (OVCAR-5): 23.5%
- growth, % of control at 10 µM (OVCAR-8): 26.5%
- growth, % of control at 10 µM (SK-OV-3): 57%
- growth, % of control at 10 µM (CCRF-CEM): 7.44%
- growth, % of control at 10 µM (HL-60(TB)): -10.7%
- growth, % of control at 10 µM (K562): 30.5%
- growth, % of control at 10 µM (MOLT-4): 3.77%
- growth, % of control at 10 µM [1]: 1.76%
- growth, % of control at 10 µM (786-0): 26.3%
- growth, % of control at 10 µM (A498): 52.4%
- growth, % of control at 10 µM (ACHN): 29.3%
- growth, % of control at 10 µM (CAKI-1): 52.9%
- growth, % of control at 10 µM (SN12C): 64.8%
- growth, % of control at 10 µM (TK-10): 57.7%
- growth, % of control at 10 µM (UO-31): 37.4%
- growth, % of control at 10 µM (LOX IMVI): 44.9%
- growth, % of control at 10 µM (M14): 44.7%

— ChEMBL document CHEMBL1140227, “Histone deacetylase inhibitors through click chemistry” (J Med Chem, 2008)
